# Screens (PubChem BioAssay)
# A selection: hits, their analogues and other compounds. The true share with any hit is near 3.1%.
# KCNK3 inh = human KCNK3 channel inhibition, primary screen; O14649; CHO-KCNK3 thallium flux, FluxOR fluorescence; hits give low values; B-score at 10 µM; 340,000 compounds, 0.84% hits; AID 602410;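 active = B-score under library mean minus 4 SD, starting fluorescence ratio at most library mean plus 5 SD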;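 note: more negative B-score means stronger inhibition of thallium flux through KCNK3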
# Target sequence (O14649 whole entry, looked up): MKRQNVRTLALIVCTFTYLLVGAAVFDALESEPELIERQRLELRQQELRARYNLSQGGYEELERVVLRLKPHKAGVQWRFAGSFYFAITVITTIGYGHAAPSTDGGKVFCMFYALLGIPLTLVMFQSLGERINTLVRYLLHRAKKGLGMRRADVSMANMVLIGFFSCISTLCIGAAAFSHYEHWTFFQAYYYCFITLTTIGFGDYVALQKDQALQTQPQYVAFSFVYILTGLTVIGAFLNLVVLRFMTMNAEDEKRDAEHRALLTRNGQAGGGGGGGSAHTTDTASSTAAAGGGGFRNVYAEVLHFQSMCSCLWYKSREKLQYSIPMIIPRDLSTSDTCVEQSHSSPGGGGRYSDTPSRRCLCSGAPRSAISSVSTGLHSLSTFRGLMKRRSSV
# KCNQ1 inh = inhibitors of human KCNQ1 potassium channel; P51787; CHO-K1 KCNQ1, FluxOR thallium flux fluorescence; hits give high values; B-score at 10 µM; 310,000 compounds, 1.3% hits; AID 2642;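 active = compounds whose thallium flux B-score, printed positive for inhibition, exceeds three library SD while starting fluorescence stays within three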;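 note: channel opened by potassium depolarization with thallium stimulus after 20 min compound exposure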
# hERG protect = compounds protecting human hERG from proarrhythmic drug block; CHO-hERG, FluxOR thallium flux, dofetilide IC70 present; AID 1511; activation (rescue from dofetilide block), less the hit threshold, % at 10 µM; 310,000 compounds, 0.51% hits;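 active = activation above the mean of controls blocked by dofetilide plus 5 SD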;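 note: thallium influx through hERG after potassium depolarization seen as dye fluorescence rise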
# KCNQ1 pot = potentiators or activators of human KCNQ1 potassium channel; AID 2648; B-score at 10 µM; CHO-K1 KCNQ1, thallium flux FluxOR fluorescence; hits give high values; 310,000 compounds, 0.35% hits;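 active = fluorescence ratio B-score, a plate-corrected score, at least three library SD, with initial intensity B-score within 5 SD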
#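 Doses: Single concentration per compound, DMSO matched to controls | Test system: KCNQ1-transfected CHO-K1 cells | Timing: 90 min dye loading and 20 min compound exposure, both at room temperature | Measured by: Kinetic FluxOR thallium fluorescence, 10-s 1-Hz baseline, 110-s post-stimulus read | Medium: Assay buffer with matched DMSO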
# KCNK9 block = blocks the human KCNK9 two-pore domain potassium channel; HEK293 KCNK9, FluxOR thallium flux fluorescence; hits give low values; B-score at 10 µM; 310,000 compounds, 1.2% hits; Q9NPC2;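 active = ratio B-score over 3 SD below the library mean, with starting fluorescence within 5 SD of its mean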;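 note: negative B-score means less thallium flux so channel inhibition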
# KCNQ1 block val = confirmation of human KCNQ1 potassium channel inhibitors; shares compounds with KCNQ1 inh; KCNQ1 cell line, FluxOR thallium flux fluorescence; inhibition, % at 10 µM; 1,600 compounds, 93% hits;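 active = primary screen active, with duplicate mean exceeding buffer control mean plus 3 SD of buffer wells, cut at about 28% in these data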;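 note: 0% = buffer control ratio and 100% = XE991 inhibitor control ratio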
# CHO Tl flux = counter-screen for KCNQ1 inhibitors: effect in parental CHO cells; fluorescence ratio (Tl flux) at 10 µM; shares compounds with KCNQ1 inh; parental CHO-K1, FluxOR thallium flux fluorescence ratio; hits give low values; zero means no signal rise above baseline; 1,600 compounds, 21% hits;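 active = mean of duplicate thallium-flux fluorescence ratios in parental host cells more than 5 SD below the buffer control mean, cut at about 0.38 in these data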;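 note: ratio is peak minus minimum fluorescence divided by baseline fluorescence; actives read low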
# KCNQ2 inh = selectivity of KCNQ1 inhibitors: inhibition of rat KCNQ2 channel | shares compounds with KCNQ1 inh | KCNQ2 cells, FluxOR thallium flux fluorescence | inhibition, % at 10 µM | 1,600 compounds, 71% hits | AID 651746;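 active = mean percent inhibition of the KCNQ2 thallium signal more than 5 SD above the buffer-only control wells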;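 note: KCNQ2 expressed in CHO cells; 0% = buffer control wells and 100% = XE-991 inhibitor control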
# KCNQ1-KCNE1 inh = human KCNQ1/KCNE1 inhibition in KCNQ1 specificity screen; shares compounds with KCNQ1 inh; KCNQ1/KCNE1 cells, FluxOR thallium flux fluorescence; inhibition, % at 10 µM; 1,600 compounds, 77% hits; AID 652147;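 active = mean percent inhibition of duplicate wells above the buffer-only control mean plus 3 SD of those controls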;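 note: 0% = buffer only wells and 100% = XE-991 inhibitor control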
# * hit, by the source's call; i = inactive; . = not tested or not shown; + = active, no number.
SMILES,KCNK3 inh,KCNQ1 inh,hERG protect,KCNQ1 pot,KCNK9 block,others
O=C(NCc1ccccc1)C1CCCN(S(=O)(=O)c2ccc(Br)cc2)C1 (stereo unspecified),i,i,-8,i,i,
Oc1ccc(C[C@H]2CNC(=S)N2CC2CCCN2C[C@H](Cc2ccccc2)N2C[C@H](Cc3ccc(O)cc3)N(CCc3ccccc3)C2=S)cc1 (stereo partly specified),i,.,.,.,.,
CCOc1ccc(OCCn2c(S(=O)(=O)O)nc3c(N)ncnc32)cc1,i,i,-8,i,i,
Cc1cccc(NC(=O)COc2ccccc2C(=O)NC(C)c2ccccc2)c1 (stereo unspecified),i,7*,-7,i,i,KCNQ1 block val=130*;CHO Tl flux=0.4;KCNQ2 inh=i;KCNQ1-KCNE1 inh=190%*
O=C(Nc1ccccc1)Nc1cccc(Cl)c1,i,13*,-13,i,i,KCNQ1 block val=86*;CHO Tl flux=0.51;KCNQ2 inh=72%*;KCNQ1-KCNE1 inh=i
CCOC(=O)C1CCCN(C(=O)c2ccc(-c3ccc([N+](=O)[O-])cc3)o2)C1 (stereo unspecified),i,i,-24,i,i,
O=C(Nc1cccc(Cl)c1)OCCN1CCN(Cc2ccccc2)CCC1=O,i,11*,-17,i,i,KCNQ1 block val=70*;CHO Tl flux=0.49;KCNQ2 inh=99%*;KCNQ1-KCNE1 inh=46%*
CCCCn1c(NC(=O)c2ccco2)c(S(=O)(=O)c2ccc(C)cc2)c2nc3ccccc3nc21,i,i,-6,i,i,
CC1(C)Cc2ccccc2-c2nc(-c3ccccc3)oc(=O)c21,i,10*,-14,i,i,KCNQ1 block val=102*;CHO Tl flux=0.44;KCNQ2 inh=99%*;KCNQ1-KCNE1 inh=130%*
CN(C)CCCn1c(=S)[nH]c2sc3c(c2c1=O)CCCC3,i,i,-12,i,i,
O=C(O)C(C(=O)Oc1ccccc1)C(C(=O)O)C(=O)Oc1ccccc1 (stereo unspecified),i,.,.,.,.,
COc1cccc(NC(=O)Nc2ccc(C)c(Cl)c2)c1,i,6*,-9,i,i,KCNQ1 block val=76*;CHO Tl flux=0.52;KCNQ2 inh=i;KCNQ1-KCNE1 inh=i
CC(=O)N1CCN(c2ccc(Oc3ccc([N+](=O)[O-])c(C(F)(F)F)c3)cc2)CC1,i,11*,-12,i,i,
CN1/C(=C\C(=O)COC(=O)c2ccc(O)c(O)c2)C(C)(C)c2ccccc21,.,i,-22,i,i,
O=C1CCN(Cc2ccccc2)CCN1CCOc1ccccc1,i,6*,-4,i,i,KCNQ1 block val=0;CHO Tl flux=0.51;KCNQ2 inh=i;KCNQ1-KCNE1 inh=i
Cc1csc(NC(=O)C(Cc2ccccc2)n2cccc2)n1 (stereo unspecified),i,13*,-18,i,i,KCNQ1 block val=54*;CHO Tl flux=0.45;KCNQ2 inh=62%*;KCNQ1-KCNE1 inh=86%*
CN1/C(=C\C=C(C#N)C#N)C(C)(C)c2ccccc21,i,26*,-10,i,i,KCNQ1 block val=+;CHO Tl flux=0.015*;KCNQ2 inh=i;KCNQ1-KCNE1 inh=i
CCN(CC(=O)NNC(=O)c1ccccc1)Cc1ccc(OC)c(F)c1,i,.,.,.,.,
O=C1c2ccccc2-c2onc3ccc(N4CCCC4)c1c23,i,i,-12,i,i,
O=C(CCNc1ccc(F)c(Cl)c1)c1ccco1,i,i,-5,i,i,
Cn1c(N)c(C(=O)COC(=O)C2CC(=O)N(Cc3ccccc3)C2)c(=O)n(C)c1=O (stereo unspecified),i,6*,-18,i,i,KCNQ1 block val=0;CHO Tl flux=0.45;KCNQ2 inh=60%*;KCNQ1-KCNE1 inh=i
Cc1ccc(NC(=O)CSc2nc3ccccc3c(=O)n2CCCN2CCCCC2)cc1Cl,i,7*,-22,i,i,KCNQ1 block val=85*;CHO Tl flux=0.36*;KCNQ2 inh=85%*;KCNQ1-KCNE1 inh=84%*
CCOc1ccccc1C(=O)NCC(=O)N1CCC(C)CC1,i,.,.,.,.,
Cc1cccc(NC(=O)CSc2nc3ccccc3nc2N2CCCCC2)c1,i,8*,-4,i,i,KCNQ1 block val=84*;CHO Tl flux=0.47;KCNQ2 inh=107%*;KCNQ1-KCNE1 inh=122%*
O=C(CN(c1cccc(C(F)(F)F)c1)S(=O)(=O)c1ccc(Cl)c([N+](=O)[O-])c1)NCc1ccccc1,i,i,-9,i,i,
